Source: ChEMBL document CHEMBL1806391, “Synthesis and biological evaluation of novel 5-alkyl-2-arylthio-6-((3,4-dihydroquinolin-1(2H)-yl)methyl)pyrimidin-4(3H)-ones as potent non-nucleoside HIV-1 reverse transcriptase inhibitors” (Bioorg Med Chem, 2011)
Activity calls are given as the source filed them. No cut-off for these calls is given here.

Tests used:
[1] = Cytotoxic activity against human MT4 cells assessed as viability of mock-infected cells after 5 days by MTT assay; type: cell-based
In short: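 Mock-infected, exponentially growing MT-4 cells (6 × 10⁵ cells/mL) were exposed to serial fivefold compound dilutions in triplicate wells. After 5 days, viability was read by MTT formazan absorbance at 540 and 690 nm. CC₅₀ is the concentration that lowered OD540 of the mock-infected control by 50%, using the median OD of three wells.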

[2] = Selectivity index, ratio of CC50 for human MT4 cells to EC50 for wild type Human immunodeficieny virus 1 3B infected in human MT4 cells; type: toxicity, cell-based; details: read-out: Ratio CC50/EC50
In short: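 SI is CC₅₀ in mock-infected MT-4 cells divided by EC₅₀ against HIV-1 IIIB, both from 5-day MTT assays in triplicate wells.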

[3] = system: Human immunodeficiency virus 1; assay: Antiviral activity against wild type Human immunodeficiency virus 1 3B infected in human MT4 cells assessed as protection against virus-induced cytotoxicity after 5 days by MTT assay; type: functional, organism-based; details: MT4, 120 h
In short: (§1)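 MT-4 cells, spun 5 min at 1000 rpm, were resuspended at 6 × 10⁵ cells/mL and infected with HIV-1 IIIB or HIV-2 ROD. Compounds were added at the start in serial fivefold dilutions, in triplicate wells. Viability was read by MTT reduction at 540 and 690 nm five days post-infection. EC₅₀ is the concentration giving 50% protection from viral cytopathic effect, using the median OD of three wells.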

[4] = system: Human immunodeficiency virus 2; assay: Antiviral activity against wild type Human immunodeficiency virus 2 ROD infected in human MT4 cells assessed as protection against virus-induced cytotoxicity after 5 days by MTT assay; type: functional, organism-based; details: Human immunodeficiency virus 2, ISOLATE ROD, MT4, 120 h; in short: as §1
[5] = system: Human immunodeficiency virus 2; assay: Antiviral activity against Human immunodeficiency virus 2 ROD infected in human MT4 cells assessed as inhibition of viral replication; type: functional, organism-based; details: ISOLATE ROD; in short: as §1

Compound | CC50 at 120 h [1] [µM] | selectivity ratio [2] | EC50 [3] [µM] | EC50 [4] [µM] | inhibition [5]
CC(C)Nc1cccnc1N1CCN(C(=O)c2cc3cc(NS(C)(=O)=O)ccc3[nH]2)CC1 [DELAVIRDINE] | > 3.83 | > 12 |  |  | 
O=c1cc(CN2CCCc3ccccc32)nc(SCc2ccc(Cl)cc2)[nH]1 | > 53.6 | < 1 | > 53.6 | > 53.6 | inactive
Cc1cn([C@H]2C[C@H](N=[N+]=[N-])[C@@H](CO)O2)c(=O)[nH]c1=O [ZIDOVUDINE] | > 93.5 | > 6190 |  |  | 
COc1ccc(CSc2nc(CN3CCCc4ccccc43)cc(=O)[nH]2)cc1 | 181 | 7 | 25.1 | > 181 | inactive
O=C(CSc1nc(CN2CCCc3ccccc32)cc(=O)[nH]1)c1ccccc1 | 153 | 6 | 24.6 | > 153 | inactive
CCc1c(CN2CCCc3ccccc32)nc(SCc2ccc([N+](=O)[O-])cc2)[nH]c1=O | 195 | 188 | 1.03 | > 195 | inactive
O=c1cc(CN2CCCc3ccccc32)nc(SCc2ccc([N+](=O)[O-])cc2)[nH]1 | 73.9 | ≤ 2 | ≥ 49.5 | > 73.9 | inactive
O=c1cc(CN2CCCc3ccccc32)nc(SCc2ccccc2)[nH]1 | 94.2 | ≤ 3 | ≥ 32.2 | > 94.2 | inactive
CCc1c(CN2CCCc3ccccc32)nc(SCC(=O)c2ccc(F)cc2)[nH]c1=O | 156 | 273 | 0.57 | > 156 | inactive
CCc1c(CN2CCCc3ccccc32)nc(SCC(=O)c2ccc(C)cc2)[nH]c1=O | 288 | 271 | 1.06 | > 288 | inactive
CCc1c(CN2CCCc3ccccc32)nc(SCc2ccc(F)cc2)[nH]c1=O | 133 | < 1 | > 133 | > 133 | inactive
COc1ccc(C(=O)CSc2nc(CN3CCCc4ccccc43)cc(=O)[nH]2)cc1 | 160 | 7 | 24 | > 160 | inactive
Cc1c(CN2CCCc3ccccc32)nc(SCC(=O)c2ccc([N+](=O)[O-])cc2)[nH]c1=O | 23.7 | ≤ 8 | ≥ 3.13 | > 23.7 | inactive
CCc1c(CN2CCCc3ccccc32)nc(SCc2ccc(OC)cc2)[nH]c1=O | 147 | 244 | 0.59 | > 147 | inactive
O=c1cc(CN2CCCc3ccccc32)nc(SCc2ccc(F)cc2)[nH]1 | 182 | 6 | 29.7 | > 182 | inactive
COc1ccc(CSc2nc(CN3CCCc4ccccc43)c(C)c(=O)[nH]2)cc1 | 59.6 | 93 | 0.64 | > 59.6 | inactive
CCc1c(CN2CCCc3ccccc32)nc(SCC(=O)c2ccc(Cl)cc2)[nH]c1=O | 275 | 249 | 1.01 | > 275 | inactive

Compound | CC50 at 120 h [1] [µM] | selectivity ratio [2] | EC50 [3] [µM] | EC50 [4] [µM] | inhibition [5]
O=C1Nc2ccc(Cl)cc2[C@@](C#CC2CC2)(C(F)(F)F)O1 [EFAVIRENZ] | > 6.34 | > 1430 |  |  | 
Cc1c(CN2CCCc3ccccc32)nc(SCc2ccc([N+](=O)[O-])cc2)[nH]c1=O | 76.9 | 41 | 1.88 | > 76.9 | inactive
Cc1c(CN2CCCc3ccccc32)nc(SCC(=O)c2ccc(Cl)cc2)[nH]c1=O | 42.1 | 19 | 2.16 | > 42.1 | inactive
COc1ccc(C(=O)CSc2nc(CN3CCCc4ccccc43)c(C)c(=O)[nH]2)cc1 | 60.7 | 144 | 0.42 | > 60.7 | inactive
CCc1c(CN2CCCc3ccccc32)nc(SCC(=O)c2ccc(C#N)cc2)[nH]c1=O | 115 | 109 | 1.06 | > 115 | inactive
Cc1ccc(CSc2nc(CN3CCCc4ccccc43)cc(=O)[nH]2)cc1 | 64.3 | < 1 | > 64.3 | > 64.3 | inactive
CCc1c(CN2CCCc3ccccc32)nc(SCc2ccc(C)cc2)[nH]c1=O | 160 | < 29 | ≥ 5.42 | > 160 | inactive
Cc1c(CN2CCCc3ccccc32)nc(SCc2ccc(Cl)cc2)[nH]c1=O | 65.5 | ≤ 29 | ≥ 2.25 | > 65.5 | inactive
N#Cc1ccc(C(=O)CSc2nc(CN3CCCc4ccccc43)cc(=O)[nH]2)cc1 | > 197 | > 1 | > 197 | > 197 | inactive
O=C(CSc1nc(CN2CCCc3ccccc32)cc(=O)[nH]1)c1ccc(F)cc1 | 136 | 5 | 29.6 | > 136 | inactive
CCc1c(CN2CCCc3ccccc32)nc(SCc2ccc(Cl)cc2)[nH]c1=O | 135 | ≤ 25 | ≥ 5.42 | > 135 | inactive
Cc1c(CN2CCCc3ccccc32)nc(SCC(=O)c2ccc(C#N)cc2)[nH]c1=O | 44.5 | 6 | 7.35 | > 44.5 | inactive
Cc1c(CN2CCCc3ccccc32)nc(SCc2ccc(C#N)cc2)[nH]c1=O | 13 | 7 | 1.78 | > 13 | inactive
O=C(CSc1nc(CN2CCCc3ccccc32)cc(=O)[nH]1)c1ccc([N+](=O)[O-])cc1 | 209 | < 1 | > 209 | > 209 | inactive
CCc1c(CN2CCCc3ccccc32)nc(SCC(=O)c2ccc([N+](=O)[O-])cc2)[nH]c1=O | 111 | 56 | 1.98 | > 111 | inactive
N#Cc1ccc(CSc2nc(CN3CCCc4ccccc43)cc(=O)[nH]2)cc1 | 86.8 | ≤ 2 | ≥ 43 | > 86.8 | inactive
Cc1ccnc2c1NC(=O)c1cccnc1N2C1CC1 [NEVIRAPINE] | > 15 |  |  |  | 
